Reference: PMC4714695 (Cancer Science, 2015)
Like-named read-outs stand apart in the source and are kept apart here.

What was measured:
[1] = tested on: Japanese patients with acute myeloid leukemia; test: Adverse events graded by CTCAE version 3.0; assay type: in vivo, human
How it was run: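 Adults with relapsed/refractory or untreated AML unfit for standard induction, ECOG ≤2. Test compound given as a 2-h IV drip infusion on days 1 and 15 of 28-day cycles, at 350, 400 or 450 mg per administration. AEs from all cycles graded by CTCAE v3.0 and tabulated per dose cohort by MedDRA system organ class, preferred term and grade, with drug causality assigned. Safety cut-off 6 June 2014.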

[2] = tested on: more than 50 unrelated kinases; settings: more than 50 kinases tested; cited from earlier work
[3] = tested on: White patients with relapsed or refractory AML; settings: cited from earlier work
PLK3 = settings: compared with PLK1; cited from earlier work
[4] = 400 mg (n = 4), irrespective of relationship
[5] = 450 mg (n = 8), irrespective of relationship
[6] = Total (N = 19), irrespective of relationship
[7] = all cohorts (N = 19), all grades
[8] = all cohorts (N = 19), all treatment cycles

SMILES: CC[C@@H]1C(=O)N(C)c2cnc(Nc3ccc(C(=O)N[C@H]4CC[C@H](N5CCN(CC6CC6)CC5)CC4)cc3OC)nc2N1C(C)C [Volasertib]
- Neutropenia, all grades, patients [1, 4]: 1 n
- Neutropenia, grade 4, patients [1, 4]: 1 n
- Rash, all grades, patients [1, 4]: 4 n
- Sepsis, all grades, patients [1, 4]: 1 n
- Sepsis, grade 3, patients [1, 4]: 1 n
- Stomatitis, all grades, patients [1, 4]: 1 n
- Vomiting, all grades, patients [1, 4]: 1 n
- Patients reporting grade 4 AE ([1]; 400 mg cohort 2, neutropenia and thrombocytopenia): two of four patients
- Decreased appetite, all grades, patients [1, 5]: 2 n
- Decreased appetite, grade 3, patients [1, 5]: 2 n
- Epistaxis, all grades, patients [1, 5]: 2 n
- Fatigue, all grades, patients [1, 5]: 1 n
- Febrile neutropenia, all grades, patients [1, 5]: 7 n
- Febrile neutropenia, grade 3, patients [1, 5]: 6 n
- Hypoalbuminemia, all grades, patients [1, 5]: 1 n
- Hypokalemia, all grades, patients [1, 5]: 2 n
- Hypokalemia, grade 4, patients [1, 5]: 1 n
- Infection, all grades, patients [1, 5]: 1 n
- Nausea, all grades, patients [1, 5]: 4 n
- Neutropenia, all grades, patients [1, 5]: 1 n
- Neutropenia, grade 4, patients [1, 5]: 1 n
- Pyrexia, all grades, patients [1, 5]: 2 n
- Rash, all grades, patients [1, 5]: 3 n
- Sepsis, all grades, patients [1, 5]: 2 n
- Sepsis, grade 3, patients [1, 5]: 2 n
- Stomatitis, all grades, patients [1, 5]: 2 n
- Vomiting, all grades, patients [1, 5]: 2 n
- Patients reporting grade 4 AE ([1]; 450 mg cohort 3, neutropenia, hypokalemia and abnormal liver function test): three of eight patients
- Blood creatinine increased, all grades, patients [1, 6]: 3 n
- Decreased appetite, all grades, patients [1, 6]: 8 n
- Decreased appetite, grade 3, patients [1, 6]: 3 n
- Epistaxis, all grades, patients [1, 6]: 5 n
- Fatigue, all grades, patients [1, 6]: 5 n
- Febrile neutropenia, all grades, patients [1, 6]: 15 n
- Febrile neutropenia, grade 3, patients [1, 6]: 14 n
- Hyperuricemia, all grades, patients [1, 6]: 3 n
- Hypoalbuminemia, all grades, patients [1, 6]: 3 n
- Hypokalemia, all grades, patients [1, 6]: 5 n
- Hypokalemia, grade 3, patients [1, 6]: 1 n
- Hypokalemia, grade 4, patients [1, 6]: 1 n
- Infection, all grades, patients [1, 6]: 3 n
- Infection, grade 3, patients [1, 6]: 2 n
- Nausea, all grades, patients [1, 6]: 7 n
- Neutropenia, all grades, patients [1, 6]: 3 n
- Neutropenia, grade 4, patients [1, 6]: 3 n
- Pyrexia, all grades, patients [1, 6]: 4 n
- Rash, all grades, patients [1, 6]: 7 n
- Sepsis, all grades, patients [1, 6]: 5 n
- Sepsis, grade 3, patients [1, 6]: 5 n
- Stomatitis, all grades, patients [1, 6]: 5 n
- Vomiting, all grades, patients [1, 6]: 4 n
- Decreased appetite, frequency [1, 7]: 42.1%
- Epistaxis, frequency [1, 7]: 26.3%
- Fatigue, frequency [1, 7]: 26.3%
- Febrile neutropenia, frequency [1, 7]: 78.9%
- Hypokalemia, frequency [1, 7]: 26.3%
- Nausea, frequency [1, 7]: 36.8%
- Pyrexia, frequency [1, 7]: 21.1%
- Rash, frequency [1, 7]: 36.8%
- Sepsis, frequency [1, 7]: 26.3%
- Stomatitis, frequency [1, 7]: 26.3%
- Vomiting, frequency [1, 7]: 21.1%
- Patients reporting CTCAE of grade ≥3 [1, 8]: 94.7%
- Patients reporting at least one AE irrespective of cause [1, 8]: 19 patients
- Patients reporting at least one drug-related AE [1, 8]: 19 patients
- Inhibition of unrelated kinases [2]: does not inhibit
- DLT reported in White patients ([3]; 400 mg): mucosal inflammation
- DLT reported in White patients ([3]; 450 mg): pyrexia
- MTD in White patients ([3]; volasertib monotherapy, phase I): 450 mg
- Inhibition of PLK3 (PLK3): to a lesser extent
